# Results: the M2OR odorant receptor database
# Legend:
# Settings in all cases: stereoisomer not certain
# UniProt Q7TRX0 = molecular target: T1, UniProt Q7TRX0
# T1 sequence (whole entry): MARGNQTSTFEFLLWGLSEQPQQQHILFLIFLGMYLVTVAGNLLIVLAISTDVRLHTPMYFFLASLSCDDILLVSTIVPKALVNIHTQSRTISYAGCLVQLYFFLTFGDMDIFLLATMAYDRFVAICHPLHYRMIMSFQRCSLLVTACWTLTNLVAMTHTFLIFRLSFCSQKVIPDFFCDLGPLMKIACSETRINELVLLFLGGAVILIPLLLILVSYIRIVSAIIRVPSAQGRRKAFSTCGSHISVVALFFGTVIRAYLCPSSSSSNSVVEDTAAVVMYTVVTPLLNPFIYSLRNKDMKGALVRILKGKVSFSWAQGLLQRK
# In short: (§1)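 Each receptor–molecule pair is labelled responsive or non-responsive (inactive) according to whether the original authors judged the measured signal statistically different from baseline. The data were taken from the main text and supplementary material of published papers and checked for typos and inconsistencies. Assay methods differed by source, with transient luciferase assays in mammalian cell lines being common.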
# UniProt Q8VF43 = molecular target: T2, UniProt Q8VF43
# T2 sequence (whole entry): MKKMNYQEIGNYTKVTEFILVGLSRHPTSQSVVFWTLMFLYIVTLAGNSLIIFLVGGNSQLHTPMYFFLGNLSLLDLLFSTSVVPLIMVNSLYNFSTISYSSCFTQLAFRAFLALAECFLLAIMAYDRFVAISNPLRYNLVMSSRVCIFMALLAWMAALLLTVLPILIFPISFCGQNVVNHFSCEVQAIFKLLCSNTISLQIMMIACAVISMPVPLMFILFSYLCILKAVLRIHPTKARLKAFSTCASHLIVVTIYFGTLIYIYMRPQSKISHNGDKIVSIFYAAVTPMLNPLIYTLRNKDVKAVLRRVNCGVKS
# In short: as §1
# UniProt Q7TRW1 = molecular target: T3, UniProt Q7TRW1
# T3 sequence (whole entry): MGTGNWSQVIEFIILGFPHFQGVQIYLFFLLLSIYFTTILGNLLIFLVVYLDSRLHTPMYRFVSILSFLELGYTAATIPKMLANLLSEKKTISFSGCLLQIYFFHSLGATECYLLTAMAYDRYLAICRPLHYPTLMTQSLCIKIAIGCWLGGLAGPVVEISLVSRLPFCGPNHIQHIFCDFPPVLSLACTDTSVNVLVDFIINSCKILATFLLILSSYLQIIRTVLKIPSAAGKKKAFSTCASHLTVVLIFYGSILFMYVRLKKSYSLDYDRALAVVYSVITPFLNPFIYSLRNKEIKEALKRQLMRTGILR
# In short: as §1
# UniProt Q8VEU7 = molecular target: T4, UniProt Q8VEU7
# T4 sequence (whole entry): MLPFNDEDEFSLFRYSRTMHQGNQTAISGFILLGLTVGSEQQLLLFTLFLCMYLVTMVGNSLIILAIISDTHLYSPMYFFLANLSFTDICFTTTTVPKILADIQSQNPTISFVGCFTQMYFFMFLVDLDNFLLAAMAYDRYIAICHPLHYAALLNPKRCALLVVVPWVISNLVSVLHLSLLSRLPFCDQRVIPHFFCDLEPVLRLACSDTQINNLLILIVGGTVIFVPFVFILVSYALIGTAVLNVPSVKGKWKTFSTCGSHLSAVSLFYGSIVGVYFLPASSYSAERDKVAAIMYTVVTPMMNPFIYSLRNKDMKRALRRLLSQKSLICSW
# In short: as §1
# UniProt Q8VF05 = molecular target: T5, UniProt Q8VF05
# T5 sequence (whole entry): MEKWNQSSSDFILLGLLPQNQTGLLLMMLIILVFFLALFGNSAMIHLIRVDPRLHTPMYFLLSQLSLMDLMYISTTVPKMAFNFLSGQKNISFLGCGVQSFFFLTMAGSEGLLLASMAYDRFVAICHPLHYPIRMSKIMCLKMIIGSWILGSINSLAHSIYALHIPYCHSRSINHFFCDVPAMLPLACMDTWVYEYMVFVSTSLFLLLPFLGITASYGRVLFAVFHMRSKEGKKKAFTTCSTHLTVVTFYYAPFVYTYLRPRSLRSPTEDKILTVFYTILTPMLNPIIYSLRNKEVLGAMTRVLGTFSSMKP
# In short: as §1
# UniProt Q8VF24 = molecular target: T6, UniProt Q8VF24
# T6 sequence (whole entry): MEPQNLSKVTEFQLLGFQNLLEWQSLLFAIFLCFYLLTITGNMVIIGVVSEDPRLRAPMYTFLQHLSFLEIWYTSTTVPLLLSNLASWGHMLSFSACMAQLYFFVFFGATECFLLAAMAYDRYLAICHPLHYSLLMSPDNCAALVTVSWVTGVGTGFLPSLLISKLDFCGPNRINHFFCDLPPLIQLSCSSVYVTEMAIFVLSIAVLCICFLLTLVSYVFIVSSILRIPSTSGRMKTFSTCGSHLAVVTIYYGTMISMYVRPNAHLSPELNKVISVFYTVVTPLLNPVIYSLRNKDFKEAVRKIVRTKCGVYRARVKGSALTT
# In short: as §1
# UniProt Q8VF44 = molecular target: T7, UniProt Q8VF44
# T7 sequence (whole entry): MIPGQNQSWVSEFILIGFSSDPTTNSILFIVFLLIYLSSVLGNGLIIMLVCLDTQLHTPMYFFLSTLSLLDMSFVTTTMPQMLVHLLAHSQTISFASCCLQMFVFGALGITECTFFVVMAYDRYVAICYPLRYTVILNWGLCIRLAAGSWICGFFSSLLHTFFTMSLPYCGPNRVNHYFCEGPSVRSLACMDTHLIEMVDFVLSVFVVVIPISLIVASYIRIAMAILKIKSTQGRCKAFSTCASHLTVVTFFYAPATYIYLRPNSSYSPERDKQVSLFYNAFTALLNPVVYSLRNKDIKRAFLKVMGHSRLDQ
# In short: as §1
# UniProt Q7TRN9 = molecular target: UniProt Q7TRN9
# Chain of UniProt Q7TRN9 (Q7TRN9 as listed by the source): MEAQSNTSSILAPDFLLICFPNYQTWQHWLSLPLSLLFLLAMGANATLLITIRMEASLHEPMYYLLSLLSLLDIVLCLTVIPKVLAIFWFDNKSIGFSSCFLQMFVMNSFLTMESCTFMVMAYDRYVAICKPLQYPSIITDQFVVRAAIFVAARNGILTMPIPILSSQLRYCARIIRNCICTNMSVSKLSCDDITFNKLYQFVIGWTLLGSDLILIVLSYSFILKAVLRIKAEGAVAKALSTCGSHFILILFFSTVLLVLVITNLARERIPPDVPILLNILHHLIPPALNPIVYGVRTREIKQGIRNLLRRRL
# In short: as §1
# UniProt Q7TRR8 = molecular target: UniProt Q7TRR8
# Chain of UniProt Q7TRR8 (Q7TRR8 as listed by the source): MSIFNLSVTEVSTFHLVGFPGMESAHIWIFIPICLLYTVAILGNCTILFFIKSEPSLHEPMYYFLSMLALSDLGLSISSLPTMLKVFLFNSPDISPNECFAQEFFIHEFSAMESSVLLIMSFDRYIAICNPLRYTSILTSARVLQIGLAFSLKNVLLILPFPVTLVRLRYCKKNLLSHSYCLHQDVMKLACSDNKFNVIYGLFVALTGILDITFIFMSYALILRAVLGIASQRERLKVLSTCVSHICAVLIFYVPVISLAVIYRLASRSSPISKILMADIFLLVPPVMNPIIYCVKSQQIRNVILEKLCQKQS
# In short: as §1
# UniProt Q8VF06 = molecular target: UniProt Q8VF06
# Chain of UniProt Q8VF06 (Q8VF06 as listed by the source): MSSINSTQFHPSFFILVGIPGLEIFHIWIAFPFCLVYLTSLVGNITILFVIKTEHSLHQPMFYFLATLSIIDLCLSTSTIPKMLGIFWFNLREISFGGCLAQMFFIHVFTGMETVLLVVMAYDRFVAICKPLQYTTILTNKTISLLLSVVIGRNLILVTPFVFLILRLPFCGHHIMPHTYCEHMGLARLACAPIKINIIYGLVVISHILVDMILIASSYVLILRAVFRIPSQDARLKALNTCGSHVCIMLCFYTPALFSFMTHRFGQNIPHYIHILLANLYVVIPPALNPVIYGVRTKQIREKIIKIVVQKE
# In short: as §1
# 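Further: active if original authors judged signal statistically different from baseline.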
compound,measurement,setting,value
CSSC,odorant receptor agonist call,UniProt Q7TRX0,inactive
same,odorant receptor agonist call,UniProt Q8VF43,inactive
C=CCOC(=O)Cc1ccccc1,odorant receptor agonist call,UniProt Q7TRW1,inactive
same,odorant receptor agonist call,UniProt Q7TRX0,inactive
same,odorant receptor agonist call,UniProt Q8VEU7,inactive
same,odorant receptor agonist call,UniProt Q8VF05,active
same,odorant receptor agonist call,UniProt Q8VF24,inactive
same,odorant receptor agonist call,UniProt Q8VF43,inactive
same,odorant receptor agonist call,UniProt Q8VF44,inactive
O=c1cc(O)c2ccccc2o1,odorant receptor agonist call,UniProt Q7TRW1,inactive
same,odorant receptor agonist call,UniProt Q7TRX0,inactive
same,odorant receptor agonist call,UniProt Q8VEU7,inactive
same,odorant receptor agonist call,UniProt Q8VF05,inactive
same,odorant receptor agonist call,UniProt Q8VF24,inactive
same,odorant receptor agonist call,UniProt Q8VF43,inactive
same,odorant receptor agonist call,UniProt Q8VF44,inactive
O=Cc1ccc2c(c1)OCO2,odorant receptor agonist call,UniProt Q7TRX0,inactive
same,odorant receptor agonist call,UniProt Q8VF43,inactive
COc1ccc(C=O)cc1,odorant receptor agonist call,UniProt Q7TRX0,inactive
same,odorant receptor agonist call,UniProt Q8VF43,inactive
OCc1ccc2c(c1)OCO2,odorant receptor agonist call,UniProt Q7TRX0,inactive
same,odorant receptor agonist call,UniProt Q8VF43,inactive
CCC1CCC(=O)O1 (stereo unspecified),odorant receptor agonist call,UniProt Q7TRW1,inactive
same,odorant receptor agonist call,UniProt Q8VEU7,inactive
same,odorant receptor agonist call,UniProt Q8VF05,active
same,odorant receptor agonist call,UniProt Q8VF24,inactive
same,odorant receptor agonist call,UniProt Q8VF44,inactive
O=Cc1ccccc1,odorant receptor agonist call,UniProt Q7TRX0,inactive
same,odorant receptor agonist call,UniProt Q8VF43,inactive
Oc1ccccc1Br,odorant receptor agonist call,UniProt Q7TRX0,inactive
same,odorant receptor agonist call,UniProt Q8VF43,inactive
O=C(O)CCCCCCCBr,odorant receptor agonist call,UniProt Q7TRN9,active
same,odorant receptor agonist call,UniProt Q7TRR8,inactive
same,odorant receptor agonist call,UniProt Q8VF06,inactive
Cc1ccc(OC(=O)Cc2ccccc2)cc1,odorant receptor agonist call,UniProt Q7TRX0,inactive
same,odorant receptor agonist call,UniProt Q8VF43,inactive
CCCCC(Br)C(=O)O (stereo unspecified),odorant receptor agonist call,UniProt Q7TRX0,inactive
same,odorant receptor agonist call,UniProt Q8VF43,inactive
CCCCCCC(Br)C(=O)O (stereo unspecified),odorant receptor agonist call,UniProt Q7TRX0,inactive
same,odorant receptor agonist call,UniProt Q8VF43,inactive
C=C(C)C1CC=C(C=O)CC1 (stereo unspecified),odorant receptor agonist call,UniProt Q7TRX0,inactive
same,odorant receptor agonist call,UniProt Q8VF43,inactive
C=CCc1ccccc1,odorant receptor agonist call,UniProt Q7TRW1,active
same,odorant receptor agonist call,UniProt Q8VEU7,inactive
same,odorant receptor agonist call,UniProt Q8VF05,inactive
same,odorant receptor agonist call,UniProt Q8VF24,inactive
same,odorant receptor agonist call,UniProt Q8VF44,inactive
CC(C=O)Cc1ccc2c(c1)OCO2 (stereo unspecified),odorant receptor agonist call,UniProt Q7TRX0,inactive
same,odorant receptor agonist call,UniProt Q8VF43,inactive
O=CC=Cc1ccccc1,odorant receptor agonist call,UniProt Q7TRX0,inactive
same,odorant receptor agonist call,UniProt Q8VF43,inactive
